Data published in PMC11626521 (RSC Advances, 2024).

Legend:
Experiment in all cases: anti-proliferation assay
HGC-27 = format: cell-based, human
Outline: (§1)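 Seeding was 4000 cells per well, with overnight adherence. Media: HGC-27 and GES-1 in RPMI 1640; HT-29 and HCT-116 in McCoy's 5A; HeLa in DMEM; all with 10% FBS and 1% penicillin–streptomycin, 37 °C, 5% CO2. Test compounds ran 0–500 μM in 3-fold dilutions for 72 h. Read-out was CCK8 (0.5 mM WST-8, 10 μM PMS) for 0.5–2 h, absorbance 450 nm, IC50 from viability. SI = IC50(GES-1)/IC50(HGC-27).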

HT-29 = format: cell-based, human; conditions: read-out: IC50 HT-29; 72 h treatment, CCK8
Outline: as §1

HeLa = format: cell-based, human; conditions: read-out: IC50 HeLa; 72 h treatment, CCK8
Outline: as §1

HCT-116 = format: cell-based, human; conditions: read-out: IC50 HCT-116; 72 h treatment, CCK8
Outline: as §1

GES-1 = format: cell-based; conditions: read-out: IC50 GES-1; normal human gastric mucosa cell line, 72 h treatment, CCK8
Outline: as §1

O=c1[nH]cc(F)c(=O)[nH]1 [5-FU]
SI (GES-1/HGC-27) (HGC-27; SI = IC50 (GES-1)/IC50 (HGC-27)): 0.85
IC50 (HGC-27; read-out: IC50 HGC-27, 72 h treatment, CCK8): 4.75 ± 0.18 µM
IC50 (HT-29): 4.6 ± 0.55 µM
IC50 (HeLa): 3.43 ± 0.33 µM
IC50 (HCT-116): 3.32 ± 0.3 µM
IC50 (GES-1): 4.03 ± 0.19 µM
